Values after ≈ are worked out from the molar mass of the structure shown.

A short description of data set [1]: Protein binding in plasma (unknown origin) measured after 5 hrs by equilibrium dialysis method. The class given is ADME, cell-free. Conditions: read-out: PPB (converted). (In equilibrium dialysis free small molecules cross a membrane that holds back macromolecules.)
The nature of data set [2]: Selectivity ratio of MIC90 for inhibition of DprE1-mediated growth of Mycobacterium tuberculosis H37Rv to MIC90 for inhibition of DprE1-mediated growth of Mycobacterium tuberculosis CDC1551.
Data set [3] is described as follows: Half life in mouse liver microsomes at 2.5 uL preincubated for 5 mins followed by NADPH addition and measured by LC-MS/MS analysis. It counts as ADME, Microsome. (Liver microsomes are a subcellular fraction often used to study metabolism.)
A short description of data set [4]: Half life in […] microsomes at 2.5 uL preincubated for 5 mins followed by NADPH addition and measured by LC-MS/MS analysis. It counts as ADME, Liver, Microsome.
A short description of data set [5]: Stability of the compound in plasma (unknown origin). It counts as ADME, cell-free.
Data set [6] in a line: Intrinsic clearance in mouse liver microsomes at 2.5 uL preincubated for 5 mins followed by NADPH addition and measured by LC-MS/MS analysis. The class given is ADME, Microsome. Conditions: read-out: CLH.
Data set [7] in a line: Kinetic aqueous solubility of the compound in pH 7.4 phosphate buffer incubated for 4.5 hrs under shaking condition by LC-MS/MS analysis. It counts as physicochemical. Conditions: read-out: Kinetic_solubility. The method, boiled down: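 Kinetic solubility measured in phosphate-buffered saline at pH 7.4, with compound quantified by LC–MS/MS.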
Data set [8] in a line: Selectivity ratio of MIC90 for inhibition of DprE1-mediated growth of Mycobacterium tuberculosis H37Rv to MIC90 for inhibition of DprE1-mediated growth of Mycobacterium tuberculosis Erdman.
Data set [9] is described as follows: Intrinsic clearance in human liver microsomes at 2.5 uL preincubated for 5 mins followed by NADPH addition and measured by LC-MS/MS analysis. It counts as ADME, Microsome. Conditions: read-out: CLH.
Data set [10] concerns the target T1, Decaprenylphosphoryl-beta-D-ribose oxidase (Mycobacterium tuberculosis (strain ATCC 25618 / H37Rv)) (UniProt P9WJF1).
T1 sequence (whole entry): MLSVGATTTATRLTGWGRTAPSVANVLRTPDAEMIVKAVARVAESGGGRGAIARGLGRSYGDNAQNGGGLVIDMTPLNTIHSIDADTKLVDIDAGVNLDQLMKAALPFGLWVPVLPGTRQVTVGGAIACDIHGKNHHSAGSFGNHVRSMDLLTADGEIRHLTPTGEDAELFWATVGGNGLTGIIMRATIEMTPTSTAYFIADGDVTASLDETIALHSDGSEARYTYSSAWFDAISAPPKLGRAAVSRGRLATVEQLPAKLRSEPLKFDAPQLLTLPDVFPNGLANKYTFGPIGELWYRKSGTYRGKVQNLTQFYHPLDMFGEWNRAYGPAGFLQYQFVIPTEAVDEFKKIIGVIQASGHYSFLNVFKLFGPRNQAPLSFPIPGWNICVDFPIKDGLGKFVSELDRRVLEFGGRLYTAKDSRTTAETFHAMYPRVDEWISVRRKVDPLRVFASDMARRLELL
The data set is described as follows: Inhibition of Mycobacterium tuberculosis H37Rv DprE1 assessed as reduction in bacterial growth measured after 7 to 10 days by broth microdilution method. The method, boiled down: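 Whole-cell growth assay of M. tuberculosis H37Rv in 7H9 broth. MIC is taken as the lowest concentration giving complete inhibition of observable growth.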
In general terms: Broth dilution looks for growth in wells or tubes with falling amounts of substance.

Data set [11] can be described thus: Ratio of test compound kinetic aqueous solubility to PBTZ169 kinetic aqueous solubility. It counts as physicochemical. Conditions: buffer.
Data set [12] in a line: Mean residence time in specific pathogen free ICR mouse at 10 mg/kg, po by LC/TSQ-MS analysis. The class given is ADME, organism-based. Conditions: in vivo. Summed up:
(§1)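 ICR mice dosed once with compound, intravenously at 2 mg/kg or orally at 10 mg/kg. Plasma pharmacokinetic parameters derived per route: AUC, Cmax, clearance, mean residence time, Vd, terminal elimination half-life, and oral bioavailability from the p.o. versus i.v. comparison.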

A short description of data set [13]: Volume of distribution in specific pathogen free ICR mouse at 2 mg/kg, iv by LC/TSQ-MS analysis. The class given is ADME, organism-based. Conditions: in vivo. The method, boiled down: as §1
The nature of data set [14]: AUC in specific pathogen free ICR mouse at 10 mg/kg, po by LC/TSQ-MS analysis. It counts as ADME, organism-based. Conditions: in vivo. Summed up: as §1
A short description of data set [15]: Oral bioavailability in specific pathogen free ICR mouse at 10 mg/kg by LC/TSQ-MS analysis. The class given is ADME, organism-based. The settings on record: in vivo. The method, boiled down: as §1
A short description of data set [16]: Mean residence time in specific pathogen free ICR mouse at 2 mg/kg, iv by LC/TSQ-MS analysis. It counts as ADME, organism-based. The settings on record: in vivo. The method, boiled down:
as §1

Data set [17] is described as follows: Terminal half life in specific pathogen free ICR mouse at 10 mg/kg, po by LC/TSQ-MS analysis. The class given is ADME, organism-based. Conditions: in vivo, read-out: beta t1/2 (converted). Summed up: as §1
Data set [18] is described as follows: Terminal half life in specific pathogen free ICR mouse at 2 mg/kg, iv by LC/TSQ-MS analysis. It counts as ADME, organism-based. Conditions: in vivo, read-out: beta t1/2 (converted). Summed up:
as §1

Data set [19] can be described thus: Intrinsic clearance in specific pathogen free ICR mouse at 2 mg/kg, iv by LC/TSQ-MS analysis. It counts as ADME, organism-based. Conditions: in vivo.
Data set [20] in a line: AUC in specific pathogen free ICR mouse at 2 mg/kg, iv by LC/TSQ-MS analysis. The class given is ADME, organism-based. Conditions: in vivo. Summed up: as §1
A short description of data set [21]: Cmax in specific pathogen free ICR mouse at 2 mg/kg, iv by LC/TSQ-MS analysis. Set-up: dose 2 mg/kg, route intravenous. The class given is ADME, organism-based. Conditions: in vivo. The method, boiled down:
as §1

Data set [22] is described as follows: Cmax in specific pathogen free ICR mouse at 10 mg/kg, po by LC/TSQ-MS analysis. Conditions: in vivo. The class given is ADME, organism-based. Set-up: dose 10 mg/kg, route oral. Summed up:
as §1

As for `O=c1nc(N2CC3CCC2CN3CC2CCCCC2)sc2c([N+](=O)[O-])cc(C(F)(F)F)cc12` (stereo unspecified), the fraction unbound at 5 h in [1] is 0.001. For the same compound, the Selectivity ratio in data set [2] and in [8] was under 4 throughout. In addition, the half-life in data set [3] is 27.3 min; in [4], 30.6 min. The compound further had a Stability in data set [5] of 102%. Also, the figures for the microsomal CLint in data set [6] and in data set [9] were 25.4 µL/min/mg and 22.7 µL/min/mg, respectively. For the same compound, the solubility kinetic at 4.5 h in [7] was under 0.029 µg/mL. Besides, the MIC in [10] turned out to be 0.032 µM (≈ 0.0154 µg/mL).
Turning to `O=c1nc(N2C[C@H]3C[C@@H]2CN3CC2CCCCC2)sc2c([N+](=O)[O-])cc(C(F)(F)F)cc12`, the fraction unbound at 5 h in data set [1] is 0.004. The Ratio in data set [11] worked out at 1600. Further, the Selectivity ratio in data set [2] and in [8] was under 4 throughout. In addition, the half-life in [3] came to 7.05 min; in data set [4] it was 26.6 min. Also, the Stability in data set [5] was found to be 81.9%. Moreover, the figures for the microsomal CLint in data set [6] and in data set [9] were 98.4 µL/min/mg and 26.1 µL/min/mg, respectively. In [7], the solubility kinetic at 4.5 h worked out at 14.6 µg/mL (≈ 31.2 µM). In addition, in [10], the MIC stood at 0.064 µM (≈ 0.03 µg/mL).
In the case of `O=c1nc(N2C[C@H]3C[C@@H](C2)N3CC2CCCCC2)sc2c([N+](=O)[O-])cc(C(F)(F)F)cc12`, the Selectivity ratio in data set [2] and in data set [8] was under 4 in each case. The MIC in data set [10] was found to be 0.128 µM (≈ 0.06 µg/mL).
With `O=c1nc(N2[C@@H]3C[C@H]2CN(CC2CCCCC2)C3)sc2c([N+](=O)[O-])cc(C(F)(F)F)cc12`, the Selectivity ratio in data set [2] and in data set [8] was under 4 in each case. Besides, the MIC in data set [10] was 0.128 µM (≈ 0.06 µg/mL).
`O=c1nc(N2C[C@@H]3[C@H](C2)[C@H]3NCC2CCCCC2)sc2c([N+](=O)[O-])cc(C(F)(F)F)cc12`: in data set [1], the fraction unbound at 5 h was 0.005. Moreover, the MRT in data set [12] came out at 185 min; in data set [16] it was 134 min. The Selectivity ratio in data set [2] and in data set [8] was under 4 throughout. The compound further showed a Vd in data set [13] of 12.8 L/kg. Moreover, the AUC in [14] was 791 ng·h/mL; in data set [20], 576 ng·h/mL. Also, the half-life in data set [3] is 65.2 min; in data set [17], 131 min; in [18], 152 min; in data set [4], 76.6 min. Further, the bioavailability in data set [15] was found to be 27.4%. The compound further returned a Stability in data set [5] of 91.4%. For the same compound, the CL in data set [19] worked out at 58.2 mL/min/kg. The microsomal CLint in data set [6] came to 10.6 µL/min/mg; in data set [9], 9.05 µL/min/mg. In addition, the solubility kinetic at 4.5 h in data set [7] came to 4.8 µg/mL (≈ 10.2 µM). The figures for the Cmax in data set [21] and in data set [22] were 483 ng/mL and 195 ng/mL, respectively. Besides, in data set [10], the MIC came to 0.032 µM (≈ 0.015 µg/mL).
`O=c1nc(N2CCC3(CC2)CC3)sc2c([N+](=O)[O-])cc(C(F)(F)F)cc12`: the fraction unbound at 5 h in data set [1] was 0.006. In addition, the Selectivity ratio in data set [2] and in data set [8] was under 4 each time. Moreover, the half-life in data set [3] came to 8.33 min; in data set [4], 43 min. Besides, the Stability in data set [5] was 93.3%. For the same compound, the microsomal CLint in data set [6] was determined as 83.3 µL/min/mg; in data set [9] it was 16.1 µL/min/mg. In [7], the solubility kinetic at 4.5 h was 0.3 µg/mL (≈ 0.778 µM). Further, the MIC in data set [10] was found to be 0.016 µM (≈ 0.00617 µg/mL).
For `O=c1nc(N2CCN(CC3CCCCC3)CC2)sc2c([N+](=O)[O-])cc(C(F)(F)F)cc12` [MACOZINONE], the fraction unbound at 5 h in [1] is 0.001. Besides, the Selectivity ratio in data set [2] and in data set [8] was under 4 throughout. The half-life in data set [3] was 34.4 min; in data set [4], 43 min. For the same compound, in data set [5], the Stability was 88.7%. The microsomal CLint in [6] was 20.1 µL/min/mg; in data set [9], 16.5 µL/min/mg. Besides, the solubility kinetic at 4.5 h in data set [7] is under 0.01 µg/mL. Also, in data set [10], the MIC came out at 0.002 µM (≈ 0.000913 µg/mL).
`O=c1nc(N2CCC3(CCN(CC4CCCCC4)C3)C2)sc2c([N+](=O)[O-])cc(C(F)(F)F)cc12` (stereo unspecified): the Selectivity ratio in [2] and in data set [8] was under 4 in each case. Moreover, the MIC in data set [10] stood at 0.256 µM (≈ 0.127 µg/mL).
Take `O=c1nc(N2CCCC3(CCCCN3CC3CCCCC3)C2)sc2c([N+](=O)[O-])cc(C(F)(F)F)cc12` (stereo unspecified): the Selectivity ratio in data set [2] and in [8] was under 4 throughout. For the same compound, the MIC in data set [10] amounted to 1.02 µM (≈ 0.537 µg/mL).
`O=c1nc(N2CC3(CCN(CC4CCCCC4)CC3)C2)sc2c([N+](=O)[O-])cc(C(F)(F)F)cc12`: the Selectivity ratio in data set [2] and in data set [8] was under 4 each time. Besides, in data set [10], the MIC came to 1.02 µM (≈ 0.508 µg/mL).
As for `O=c1nc(N2CCC3(CCN(CC4CCCCC4)C3)CC2)sc2c([N+](=O)[O-])cc(C(F)(F)F)cc12`, the Selectivity ratio in data set [2] and in data set [8] was under 4 each time. Also, the MIC in [10] amounted to 0.128 µM (≈ 0.0654 µg/mL).
Regarding `O=c1nc(N2CCC3(CC2)CN(CC2CCCCC2)C3)sc2c([N+](=O)[O-])cc(C(F)(F)F)cc12`, the Selectivity ratio in data set [2] and in data set [8] was under 4 throughout. Moreover, the MIC in data set [10] came out at 0.512 µM (≈ 0.254 µg/mL).
With `O=c1nc(N2CC3(CN(CC4CCCCC4)C3)C2)sc2c([N+](=O)[O-])cc(C(F)(F)F)cc12`, the Selectivity ratio in [2] and in data set [8] was under 4 each time. Besides, the MIC in data set [10] is 0.256 µM (≈ 0.12 µg/mL).

Broadly, the MRT is the average time that molecules of a dose stay in the body. Broadly, the Vd is the apparent volume that relates the amount in the body to the concentration in plasma or blood. A lower Vd goes with confinement near the circulation. For orientation: AUC means concentration integrated over time. A higher AUC goes with more exposure. What is called bioavailability is dose-corrected exposure relative to a reference, in per cent. The low end stands for poor availability, the high end for good availability. By Cmax is commonly meant the peak of the concentration-time curve.

These data come from ChEMBL document CHEMBL4400578, “Spirocyclic and Bicyclic 8-Nitrobenzothiazinones for Tuberculosis with Improved Physicochemical and Pharmacokinetic Properties” (ACS Med Chem Lett, 2019).
